“Also recorded” adds a separate entry of the source. Like-named read-outs stand apart in the source and are kept apart here.
Legend:
[1] = format: in vivo, Sprague-Dawley rats; details: for Number of metabolites detected and tentatively identified: rat bile, urine, plasma and feces, oral 100 mg kg^−1; for Metabolic stability, comparison in words: rat in vivo metabolite profile, HFBA vs HPABA, R-HFBA vs S-HFBA
In short: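 Fasted male Sprague-Dawley rats (n = 5/group) received a single 100 mg kg−1 gavage in 0.5% CMC-Na. Urine and feces were collected 0–24 h in metabolic cages, heparinised plasma at 0.5, 3 and 6 h, and bile 0–12 h from bile-duct-catheterised rats. Feces were powdered and sonicated in methanol for 30 min. Analysis was by UHPLC-FT-ICR-MS, positive ESI, m/z 50–1000, with MS/MS at 10 eV.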

[2] = cited from earlier work
[3] = Urinary excretion of unchanged drug in rats after a single oral dose; format: in vivo, Sprague-Dawley rats; details: rat; for Time period of highest urinary excretion ratio: oral 50 mg kg^−1; for Cumulative amount in urine: n = 5, mean ± SD; for Cumulative urinary excretion, share of the total dose: oral 50 mg kg^−1, during 48 h, unchanged drug
In short: (§1)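 Male Sprague-Dawley rats (220 ± 20 g), fasted 12 h, given 50 mg kg−1 by gavage in 0.5% CMC-Na (n = 5/group). Urine and feces were collected in metabolic cages at intervals to 48 h; feces were air-dried, weighed and homogenised in saline. Bile-duct-cannulated rats (ether anaesthesia) were dosed after recovery, with bile collected every 2 h to 12 h. Unchanged drug was measured by UHPLC-MS/MS (positive ESI MRM, internal standard; LLOQ 0.005 μg mL−1).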

[4] = Fecal excretion of unchanged drug in rats after a single oral dose; format: in vivo, Sprague-Dawley rats; details: rat; for Time period of highest fecal excretion ratio: oral 50 mg kg^−1; for Cumulative amount in feces: n = 5, mean ± SD; for Accumulative fecal excretion, share of the total dose: unchanged drug
In short: as §1

[5] = format: in vivo, Sprague-Dawley rats; details: for Cumulative amount in bile: bile duct cannulated rat, n = 5, mean ± SD; for Cumulative biliary excretion, share of the dose: rat, oral 50 mg kg^−1, during 12 h, unchanged drug
In short: as §1

[6] = Total cumulative excretion in three routes; format: in vivo, Sprague-Dawley rats; details: rat, oral 50 mg kg^−1, unchanged drug
In short: as §1

[7] = cited from earlier work; remark: listed apart in the source
[8] = cited from earlier work; remark: listed apart in the source
[9] = cited from earlier work; remark: listed apart in the source
[10] = rats, oral (oral or intravenous) administration of each enantiomer

Number of metabolites detected and tentatively identified [1] | Metabolic stability, comparison in words [1] | Time period of highest urinary excretion ratio [3] | Cumulative amount in urine ([3]; oral 50 mg kg^−1, 2 h) | Cumulative amount in urine ([3]; oral 50 mg kg^−1, 4 h) | Cumulative amount in urine ([3]; oral 50 mg kg^−1, 6 h) | Cumulative amount in urine ([3]; oral 50 mg kg^−1, 8 h) | Cumulative amount in urine ([3]; oral 50 mg kg^−1, 10 h) | Cumulative amount in urine ([3]; oral 50 mg kg^−1, 12 h) | Cumulative amount in urine ([3]; oral 50 mg kg^−1, 24 h) | Cumulative amount in urine ([3]; oral 50 mg kg^−1, 36 h) | Cumulative amount in urine ([3]; oral 50 mg kg^−1, 48 h) | Cumulative urinary excretion, share of the total dose [3] | Time period of highest fecal excretion ratio [4] | Cumulative amount in feces ([4]; oral 50 mg kg^−1, 2 h) | Cumulative amount in feces ([4]; oral 50 mg kg^−1, 4 h) | Cumulative amount in feces ([4]; oral 50 mg kg^−1, 6 h) | Cumulative amount in feces ([4]; oral 50 mg kg^−1, 8 h) | Cumulative amount in feces ([4]; oral 50 mg kg^−1, 10 h) | Cumulative amount in feces ([4]; oral 50 mg kg^−1, 12 h) | SMILES | further results
8 | more metabolically stable than HPABA | – | – | – | – | – | – | – | – | – | – | – | – | – | – | – | – | – | – | CC(O)C(=O)Nc1ccc(C(F)(F)F)cc1C(=O)O (stereo not shown) [HFBA, 2-(2-Hydroxypropanamido)-5-trifluoromethyl benzoic acid] | Bioavailability compared with HPABA [2]: better; Half-life compared with HPABA [2]: longer
7 | more metabolically stable than S-HFBA | 0 to 2 h | 2747 ± 332 µg | 3149 ± 292 µg | 3309 ± 457 µg | 3894 ± 504 µg | 4010 ± 450 µg | 4117 ± 435 µg | 4333 ± 518 µg | 4394 ± 485 µg | 4425 ± 478 µg | 40.2% | 6 to 8 h | 6.300 ± 1.60 µg | 11.00 ± 3.50 µg | 254.1 ± 400 µg | 1216 ± 518 µg | 1980 ± 512 µg | 2362 ± 629 µg | CC(O)C(=O)Nc1ccc(C(F)(F)F)cc1C(=O)O (stereo not shown) [R-HFBA, 2-(2-Hydroxypropanamido)-5-trifluoromethyl benzoic acid] | Cumulative amount in feces ([4]; oral 50 mg kg^−1, 24 h): 2687 ± 598 µg; Cumulative amount in feces ([4]; oral 50 mg kg^−1, 36 h): 2782 ± 635 µg; Cumulative amount in feces ([4]; oral 50 mg kg^−1, 48 h): 2817 ± 626 µg; Accumulative fecal excretion, share of the total dose ([4]; oral 50 mg kg^−1, 48 h): 25.6%; Cumulative amount in bile ([5]; oral 50 mg kg^−1, 2 h): 185.3 ± 8.20 µg; Cumulative amount in bile ([5]; oral 50 mg kg^−1, 4 h): 531.7 ± 95.4 µg; Cumulative amount in bile ([5]; oral 50 mg kg^−1, 6 h): 783.1 ± 56.6 µg; Cumulative amount in bile ([5]; oral 50 mg kg^−1, 8 h): 925.9 ± 68.1 µg; Cumulative amount in bile ([5]; oral 50 mg kg^−1, 10 h): 1075 ± 62.6 µg; Cumulative amount in bile ([5]; oral 50 mg kg^−1, 12 h): 1239 ± 54.6 µg; Cumulative biliary excretion, share of the dose [5]: 11.3%; Total cumulative excretion in three routes, share of the dose [6]: 65.8%; AUC compared with S-HFBA [2, 10]: greater; also recorded: larger; Clearance (CL) compared with S-HFBA [2, 10]: significantly lower; t1/2 compared with S-HFBA [2, 10]: greater; also recorded: longer; Anti-inflammatory activity compared with aspirin [7]: superior to aspirin; Antiplatelet aggregation activity compared with aspirin [8]: superior to aspirin; Gastrointestinal toxicity compared with aspirin [9]: less
8 | – | 0 to 2 h | 1831 ± 253 µg | 2525 ± 285 µg | 2713 ± 185 µg | 3098 ± 279 µg | 3249 ± 294 µg | 3313 ± 319 µg | 3413 ± 251 µg | 3469 ± 216 µg | 3489 ± 225 µg | 31.7% | 10 to 12 h | 5.800 ± 7.70 µg | 17.60 ± 18.9 µg | 89.90 ± 80.3 µg | 791.6 ± 519 µg | 1604 ± 459 µg | 2470 ± 203 µg | CC(O)C(=O)Nc1ccc(C(F)(F)F)cc1C(=O)O (stereo not shown) [S-HFBA, 2-(2-Hydroxypropanamido)-5-trifluoromethyl benzoic acid] | Cumulative amount in feces ([4]; oral 50 mg kg^−1, 24 h): 2764 ± 248 µg; Cumulative amount in feces ([4]; oral 50 mg kg^−1, 36 h): 2878 ± 213 µg; Cumulative amount in feces ([4]; oral 50 mg kg^−1, 48 h): 2944 ± 252 µg; Accumulative fecal excretion, share of the total dose ([4]; oral 50 mg kg^−1, 48 h): 26.8%; Cumulative amount in bile ([5]; oral 50 mg kg^−1, 2 h): 170.8 ± 14.1 µg; Cumulative amount in bile ([5]; oral 50 mg kg^−1, 4 h): 515.4 ± 77.5 µg; Cumulative amount in bile ([5]; oral 50 mg kg^−1, 6 h): 571.8 ± 95.4 µg; Cumulative amount in bile ([5]; oral 50 mg kg^−1, 8 h): 652.9 ± 50.7 µg; Cumulative amount in bile ([5]; oral 50 mg kg^−1, 10 h): 745.6 ± 57.7 µg; Cumulative amount in bile ([5]; oral 50 mg kg^−1, 12 h): 817.0 ± 90.9 µg; Cumulative biliary excretion, share of the dose [5]: 7.4%; Total cumulative excretion in three routes, share of the dose [6]: 58.5%; Anti-inflammatory activity compared with aspirin [7]: superior to aspirin; Antiplatelet aggregation activity compared with aspirin [8]: superior to aspirin; Gastrointestinal toxicity compared with aspirin [9]: less
